Hits are enriched below; roughly 1.5% of the tested compounds scored in any of these assays.
RBBP9 inh – blocks human serine hydrolase RBBP9. recombinant RBBP9, FP-Rh probe fluorescence polarization. inhibition, % at 7.94 µM. actives 0.2% (n = 220,000). AID 1515;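 active = inhibition above the campaign mean of all tested compounds plus 3 SD, cut at about 14% in these data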;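 note: plate controls were DMSO wells with RBBP9 for no effect and wells lacking RBBP9 protein for full effect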
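system = RBBP9 protein | input = RBBP9 at 2.5 µM in dispensed solution, before mixing | measured by = fluorescence polarization (mP), excitation 525 nm, emission 598 nm | incubation = enzyme-compound preincubation 30 min, then probe labeling 45 min, 25 °C | buffer or medium = Tris-NaCl-Pluronic buffer, pH 8.0 | compound = single dose 7.94 µM | also added = FP-Rh probe, 375 nM dispensing solution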
p97 ATPase inh – human p97 ATPase inhibition; inhibition, % at 8 µM; P55072; recombinant p97 ATPase, Kinase-Glo ATP luminescence, 3 h; actives 0.42% (n = 220,000); AID 1481; in the data active = inhibition above about 15%;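 note: 0% = DMSO vehicle and 100% = wells lacking enzyme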
Target sequence (P55072 whole entry, looked up): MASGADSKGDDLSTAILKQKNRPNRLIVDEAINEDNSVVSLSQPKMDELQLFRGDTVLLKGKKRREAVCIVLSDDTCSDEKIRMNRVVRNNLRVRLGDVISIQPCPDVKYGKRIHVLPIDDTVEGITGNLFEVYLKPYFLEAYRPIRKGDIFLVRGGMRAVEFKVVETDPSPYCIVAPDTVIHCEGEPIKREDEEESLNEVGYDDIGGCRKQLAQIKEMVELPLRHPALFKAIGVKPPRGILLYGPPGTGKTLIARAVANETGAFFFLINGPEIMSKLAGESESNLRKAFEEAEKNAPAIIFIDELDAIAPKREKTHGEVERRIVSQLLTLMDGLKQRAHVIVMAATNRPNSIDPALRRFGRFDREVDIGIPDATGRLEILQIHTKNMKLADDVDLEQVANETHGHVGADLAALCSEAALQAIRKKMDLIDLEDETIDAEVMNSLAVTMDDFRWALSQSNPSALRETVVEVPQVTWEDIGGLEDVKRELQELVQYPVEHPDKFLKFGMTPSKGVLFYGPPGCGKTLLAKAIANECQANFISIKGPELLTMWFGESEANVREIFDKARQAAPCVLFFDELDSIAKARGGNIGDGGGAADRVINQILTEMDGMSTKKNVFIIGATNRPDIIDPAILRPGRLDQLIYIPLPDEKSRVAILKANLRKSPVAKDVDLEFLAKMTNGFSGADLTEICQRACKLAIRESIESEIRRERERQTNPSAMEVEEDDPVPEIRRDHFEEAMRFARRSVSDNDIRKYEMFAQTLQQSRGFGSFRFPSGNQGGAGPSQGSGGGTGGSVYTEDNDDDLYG
PP1 inh – PP1-alpha (human) inhibition in PP5 counter-screen; purified PP1alpha, OMFP fluorescence; inhibition, % at 6.7 µM; actives 0.9% (n = 320,000);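 active = inhibition above the mean inhibition of all tested compounds plus 3 SD, computed separately for each screening campaign, cut at about 15% in these data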
PKD1 inh – PKD1 (human) kinase inhibition; Q15139; PKD1 kinase fluorescence polarization assay; inhibition, % (no concentration beside the values); actives 0.056% (n = 200,000); in the data active = inhibition above about 50%
PP5 primary – blocks human protein phosphatase 5 activity. P53041. purified PP5c, OMFP substrate fluorescence. inhibition, % at 6.7 µM. actives 0.18% (n = 320,000);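 active = inhibition above the campaign's mean inhibition across all tested compounds plus 3 SD, cut at about 9.5% in these data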;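 note: 0% = DMSO only and 100% = 100 µM cantharidin control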
Hsp70 act – transcriptional activators of Hsp70; HeLa Hsp70 promoter luciferase reporter, luminescence; scaled: vehicle 0, proteasome-inhibitor control 100%; actives 0.04% (n = 200,000); AID 1203; activation, % at 10 µM;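 active = activation above the mean across all tested compounds plus 3 SD, cutoff set per campaign, cut at about 5.5% in these data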;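 note: 100% = MG132 at 30 µM as the positive control and 0% = DMSO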
PP1 inh confirm – confirmation of human PP1 phosphatase inhibitors. actives 52% (n = 1,900). purified PP1alpha, OMFP substrate fluorescence. shares compounds with PP1 inh. AID 2358. inhibition, % at 6.7 µM;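 active = mean PP1 inhibition above a set limit taken from the earlier primary screen, cut at about 15% in these data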
PP5 counter – inhibits human PP5 phosphatase in PP1 counter-screen; inhibition, % at 6.7 µM; actives 4% (n = 1,900); shares compounds with PP1 inh; purified PP5c, OMFP fluorescence;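 active = mean PP5 inhibition over triplicate wells above about 9.5% taken from the earlier PP1 screen, limit read from the data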
* hit, by the source's call.

Screening Cc1ccccc1OCC(=O)N(CC(C)C)c1c(N)n(CC(C)C)c(=O)[nH]c1=O returned RBBP9 inh -6, p97 ATPase inh -7, PP1 inh 2 and PP5 primary -2.
For COc1ccc2[nH]c3c(C)c4ccncc4c(C)c3c2c1 the results were RBBP9 inh 6, p97 ATPase inh 14, PP1 inh 35*, PP5 primary 7, PP1 inh confirm 17* and PP5 counter -1.
CCOC(=O)N1CCN(S(=O)(=O)c2ccc(C(=O)NNc3nc4c(C)cccc4s3)cc2)CC1 was read as RBBP9 inh -10, p97 ATPase inh 7, PP1 inh 5, PKD1 inh -7, PP5 primary 5 and Hsp70 act 0.
Screening CCCCN(CC)S(=O)(=O)c1ccc(C(=O)Nc2nnc(COC)o2)cc1 returned RBBP9 inh -7, p97 ATPase inh -8, PP1 inh 19*, PKD1 inh -6, PP5 primary 4, Hsp70 act 0, PP1 inh confirm 6 and PP5 counter -1.
Screening CC(C)c1ccc(/C=C/c2[nH]c(=O)[nH]c(=O)c2[N+](=O)[O-])cc1 returned PP1 inh 5 and PP5 primary -1.
For O=C(CN1C(=O)NC2(CCCC2)C1=O)Nc1cc(Cl)ccc1Oc1ccccc1 the results were PP1 inh -2 and PP5 primary 2.
For CCOc1ncccc1C(=O)OCC(=O)Nc1ccc(-c2nc3ccc(C)cc3s2)cc1 the results were RBBP9 inh -13, p97 ATPase inh 5, PP1 inh 19*, PKD1 inh 1, PP5 primary 0, Hsp70 act 0, PP1 inh confirm 29* and PP5 counter 0.
`C=CCCCCCCCCC(=O)NNC1CC(=O)N(c2ccccc2)C1=O` (stereo unspecified) gave RBBP9 inh -9, p97 ATPase inh -3, PP1 inh 0 and PP5 primary 3.
CC1CCN(Cc2c(C(=O)N/N=C/c3ccccc3O)nnn2-c2nonc2N)CC1 was read as PP1 inh 22*, PP5 primary 0, PP1 inh confirm 17* and PP5 counter -5.
For O=c1[nH]c(/C=C/c2ccccc2Cl)nc2ccccc12 the results were PP1 inh 18*, PP5 primary 0, PP1 inh confirm 25* and PP5 counter -6.
For CCOc1ccc(CN2CCNC(=O)C2CC(=O)NC2CCCCCC2)cc1 (stereo unspecified) the results were PP1 inh 18*, PP5 primary 2, PP1 inh confirm -5 and PP5 counter -3.
Screening C=CCOC(=O)C1=C[C@H](c2csc3ccccc23)C[C@H](OCc2ccc(CO)cc2)O1 returned PP1 inh 22*, PP5 primary 3, PP1 inh confirm 4 and PP5 counter -2.
C[C@H]1c2cccc(O)c2C(O)=C2C(=O)C3(O)C(O)=C(C(N)=O)C(=O)[C@@H](N(C)C)[C@@H]3[C@@H](O)[C@@H]21 (stereo partly specified) was read as PP1 inh 2 and PP5 primary 3.
Screening CCCOc1ccc(/C=N/Nc2cc(N3CCOCC3)ncn2)c(O)c1 returned PP1 inh 27*, PP5 primary 0, PP1 inh confirm 23* and PP5 counter -6.
Screening COc1cc(/C=C2\SC(=S)NC2=O)ccc1OS(=O)(=O)c1ccccc1 returned RBBP9 inh -16, p97 ATPase inh -4, PP1 inh 19*, PKD1 inh -14, PP5 primary 3, Hsp70 act 0, PP1 inh confirm 21* and PP5 counter 2.
Screening O=c1[nH]c(C2CCCN(S(=O)(=O)c3cccc(Cl)c3)C2)nc2c1nnn2Cc1ccc2c(c1)OCCO2 (stereo unspecified) returned PP1 inh 24*, PP5 primary 2, PP1 inh confirm 11 and PP5 counter 1.
For O=C(/C=C/c1cn(-c2ccccc2)nc1-c1cccnc1)c1ccco1 the results were RBBP9 inh -15, p97 ATPase inh 0, PP1 inh 18*, PKD1 inh 11, PP5 primary 0, Hsp70 act 1, PP1 inh confirm -3 and PP5 counter -1.
COc1ccc(NC(=O)CS(=O)(=O)c2ccc(Br)cc2)cc1 was read as PP1 inh -4 and PP5 primary -3.
`CCOC(=O)c1ccc(NC(=O)C(=O)NCC2(c3ccc(OC)cc3)CCOCC2)cc1` gave RBBP9 inh 2, p97 ATPase inh 3, PP1 inh -5 and PP5 primary 0.
Screening O=c1cc(CN2CCc3ccccc32)nc2sccn12 returned RBBP9 inh 0, p97 ATPase inh 12, PP1 inh 24*, PKD1 inh 5, PP5 primary 2, Hsp70 act 0, PP1 inh confirm 31* and PP5 counter -3.
For COC(=O)c1ccc(C(=O)OC)c(NC(=O)CN(C)Cc2ccc(Cl)c(Cl)c2)c1 the results were RBBP9 inh -8, p97 ATPase inh -2, PP1 inh -2, PKD1 inh -2, PP5 primary 5 and Hsp70 act 0.
`Cc1ccc(C)c(N=Nc2ccc(O)c3ncccc23)c1` gave RBBP9 inh 5, p97 ATPase inh 3, PP1 inh 3, PKD1 inh 2, PP5 primary 1 and Hsp70 act 0.
Screening CCCCCCCCCCOC(=O)Cn1c(COc2cccc(C)c2)[n+](C)c2ccccc21 returned PP1 inh 42*, PP5 primary 5, PP1 inh confirm 16* and PP5 counter 4.
Screening Cc1ccc(S(=O)(=O)NNC(=S)NCC2CCCO2)cc1 (stereo unspecified) returned PP1 inh 1 and PP5 primary 2.
`O=C(Nc1nnc(SCc2c(Cl)cccc2Cl)s1)c1ccc2ncsc2c1` gave RBBP9 inh 0, p97 ATPase inh 4, PP1 inh 1, PKD1 inh 1, PP5 primary 0 and Hsp70 act 0.

Source: PubChem BioAssay (several laboratories)
